# Compound activity (PubChem BioAssay)
# Only some compounds are listed: those with a hit (about 3% of all), similar ones and a draw of the others.
# Wnt act: activators of Wnt/beta-catenin signaling; Wnt/beta-catenin reporter cell assay, activator, plate reader; activation, % at 9.35 µM; 300,000 compounds, 1.2% hits; AID 743398; in the data active = activation above about 30%, passing the limit was not always enough; inconclusive = no clear call, values can overlap the other calls;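 note: 0% = neutral control wells and 100% = positive control wells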
# esBAF inh: blocks esBAF chromatin remodeling in mouse ES cells. Bmi1-luciferase knock-in reporter, 24 h; 100% = twice the neutral-well signal. reporter increase, % at 12.5 µM. 350,000 compounds, 2% hits; in the data active = activation above about 40%; inconclusive = no clear call, values can overlap the other calls;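 note: 0% = median of the plate's neutral control wells and 100% = double that signal; a rise in the Bmi1 reporter signal indicates esBAF inhibition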
# MITF act: increases MITF-driven TRPM1 promoter luciferase signal; SK-MEL-5 TRPM1-promoter luciferase, 24 h; % of positive control, neutral wells = 0; activation, % at 12.5 µM; 300,000 compounds, 0.75% hits;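 active = mean activation of at least 80% with every replicate also reaching 80%; inconclusive = mean reaches 80% but some replicate falls short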;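 note: 0% = neutral control wells and 100% = parthenolide positive control wells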
# Xi reactivation: activators of X-chromosome reactivation in mouse fibroblasts. XiGFP mouse fibroblasts, % GFP-positive cells imaging, 3 d; cells co-treated with 5-aza-dC sensitizer; scaled so ellipticine positive control = 100%. activation, % at 7.58 µM. 360,000 compounds, 0.055% hits. AID 743238;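 active = mean normalized replicate activation at least 10% and every replicate at or above 10%; inconclusive = only one of the two criteria met; inactive = mean below 10% and not all replicates reach 10%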;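 note: 0% = median of on-plate neutral control wells and 100% = ellipticine 6 µM median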
#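 System: SV40-immortalized XiGFP fibroblast cells, line 68-5-11 / Incubation: 3-day compound exposure, then 15 min fixation at room temperature / Compound: single concentration per compound, delivered by pin transfer / Buffer or medium: DMEM plus 5-aza-dC sensitizer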
# CASP6 VEID inh: inhibitors of human caspase-6 | purified caspase-6, Z-VEID-R110 cleavage fluorescence | inhibition, % at 12.5 µM | P55212 | 350,000 compounds, 0.53% hits | AID 686996;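 active = mean inhibition across replicates at least about 35%, with every replicate also reaching that limit, limit read from the data; inconclusive = only one of the two criteria met; inactive = neither criterion met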;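 note: 0% = median of neutral control wells and 100% = no fluorescence left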
# Target sequence (P55212 24-179 limits assumed): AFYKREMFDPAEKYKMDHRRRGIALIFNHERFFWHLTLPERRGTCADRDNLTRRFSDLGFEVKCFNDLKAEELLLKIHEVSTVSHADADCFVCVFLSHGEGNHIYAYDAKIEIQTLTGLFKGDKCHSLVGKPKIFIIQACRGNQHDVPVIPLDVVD
# Target sequence (P55212 194-293 limits assumed): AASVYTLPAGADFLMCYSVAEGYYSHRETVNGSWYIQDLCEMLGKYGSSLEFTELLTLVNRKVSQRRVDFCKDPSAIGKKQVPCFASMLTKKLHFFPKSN
# NSD2 HMT inh: blocks human histone methyltransferase NSD2. O96028. NSD2 peptide methylation, AlphaScreen, 120 min. inhibition, % at 12.5 µM. 310,000 compounds, 0.54% hits; in the data active = inhibition above about 50%
# Starred values were filed as active, the others as inactive; ? = inconclusive; . = no result given.
SMILES,Wnt act,esBAF inh,MITF act,Xi reactivation,CASP6 VEID inh,NSD2 HMT inh
Cc1cccc(C(=O)c2c(N)sc3c2CCCC3)c1,37*,.,18,0,.,2
COc1ccc(NC(=O)COC(=O)c2n[nH]c3ccccc23)cc1,.,.,.,.,.,-2
COCC(=O)Nc1ccc2c(c1)[C@H]1C[C@@H](CC(=O)NCc3cccc(F)c3)O[C@H](CO)[C@H]1O2,.,3,.,0,4,.
Cc1csc(NC(=O)COc2ccc3c(c2)CCC3)n1,20,64*,78,0,13,1
Cc1ccc(O)c(NC(=O)CCC2CCCCC2)c1,.,.,84*,.,.,-3
CO[C@H]1CN(C)C(=O)c2ccc(NS(=O)(=O)c3ccccc3)cc2OC[C@@H](C)N(Cc2nccs2)C[C@H]1C,.,-1,.,0,3,.
O=[N+]([O-])c1cc(Cl)c(O)c2ncccc12,1,.,-24,0,.,24
N#C/C(=C/c1ccc(-c2ccc(S(N)(=O)=O)cc2)o1)c1nc2ccccc2s1,.,.,-23,92*,.,-1
Cc1cc(NO)nc(-c2ccc(Br)cc2)n1,.,51*,64,.,.,9
C[C@@H]1CN([C@H](C)CO)C(=O)c2cc(NS(=O)(=O)c3cn(C)cn3)ccc2O[C@@H](C)CCCCO[C@@H]1CN(C)C(=O)CCCN(C)C,.,-3,.,0,36*,.
CO[C@@H]1CN(C)C(=O)c2cc(NS(=O)(=O)CC(F)(F)F)ccc2OC[C@H](C)N(C(=O)NC(C)C)C[C@H]1C,.,-3,.,0,-1,.
CC1CCN(C(=O)COC(=O)c2n[nH]c3ccccc23)CC1,.,58*,66,.,.,-1
CN(CCO)c1c2c(nc3cc(-c4cccc(F)c4)nn13)CCCC2,40*,-14,.,.,.,10
COc1ccc(C(=O)Cn2c(Cl)nc3c2c(=O)n(C)c(=O)n3C)cc1,-2,-8,.,0,3,7
COc1ccccc1NC(=O)c1oc2ccc(C)cc2c1C,5,48*,.,.,.,-2
O=C(Nc1ccccc1)Nc1ccccc1,0,49*,60,.,-3,.
O=C(O)c1cccc(NC(=S)NC(=O)c2ccc3ccccc3c2)c1,16,.,-38,0,4,2
COc1ccccc1CNC(=O)COc1ccccc1C(=O)c1cnn(-c2ccccc2)c1,58*,75*,89*,0,0,-2
C[C@@H]1CN([C@@H](C)CO)C(=O)c2cc(NC(=O)Nc3ccccc3)ccc2O[C@@H](C)CCCCO[C@@H]1CN(C)C(=O)Cc1ccccc1,.,-2,.,0,1,.
CCN(CC)CCN(CC)Cc1ccccc1Br,-2,.,3,.,56*,3
COc1ccc(C2(c3ccc(OC)cc3)NC(=O)N(CC(=O)Nc3ccc(N4CCOCC4)cc3)C2=O)cc1,-2,.,-5,0,51*,4
Cc1noc(C)c1S(=O)(=O)Nc1ccc2c(c1)C(=O)N([C@@H](C)CO)C[C@@H](C)[C@@H](CN(C)C(=O)CCC(F)(F)F)OCCCC[C@H](C)O2,.,4,.,-1,0,.
c1ccc(CSc2ncnc3c2ncn3C2CCCCO2)cc1 (configuration not stated),-4,84*,100*,4,-2,-1
CCOC(=O)c1ccc(NC(=O)c2ccccc2[N+](=O)[O-])cc1,9,73*,54,0,.,0
Cc1cc2nccc(-c3ccccn3)n2n1,15,12,-7,0,-4,.
Cc1c(C=O)c2cc(OCc3ccccc3)ccc2n1C,16,70*,.,0,-1,-2
O=C(Nc1cccc(Cl)c1)N[C@@H]1CC[C@@H](CCNC(=O)C2CCCC2)O[C@@H]1CO,.,-3,.,1,2,.
O=C1CSC(=S)N1/N=C/c1cccnc1,41*,.,.,0,4,-21
CCN1CCc2c(sc(NC(=O)Cc3ccccc3)c2C(N)=O)C1,2,-2,.,0,-2,.
OC1CCN(c2c3c(nc4cc(-c5cccc(F)c5)nn24)CCCC3)CC1,5,104*,88*,.,1,.
